Consider 14 molecules from ChEMBL document CHEMBL3414437, “Synthesis of CDDO-amino acid-nitric oxide donor trihybrids as potential antitumor agents against both drug-sensitive and drug-resistant colon cancer” (J Med Chem, 2015).

Experiment [1] in a line: Antiproliferative activity against human HCT8 cells assessed as inhibition of cell proliferation after 72 hrs by MTT assay. Type of experiment: functional, cell-based. Particulars: HCT-8, 72 h. A digest of the protocol:
(§1)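 Cells (1.0 × 10^4/well) grown overnight in DMEM with 10% FBS. Treated in triplicate with eight concentrations ([…]) of compound from DMSO stock, final DMSO <0.4%, for 72 h. MTT added for the last 4 h, formazan dissolved in DMSO, read at 570 nm. Inhibition = (Acontrol−Atreated)/Acontrol. IC50 given as mean ± SD of three independent experiments.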

A short description of experiment [2]: Antiproliferative activity against 5-FU resistant human HCT8 cells assessed as inhibition of cell proliferation after 72 hrs by MTT assay. It is filed as functional, cell-based. Conditions: HCT-8, 72 h. An outline of the steps: as §1
A general note: Tetrazolium assays rely on reduction of a dye to a coloured formazan, in cell work by metabolically active cells.

Experiment [3] deals with HCT-8. Description: Induction of nitric oxide release in human HCT8 cells at 100 uM incubated for 150 mins by Griess assay. Type of experiment: functional, cell-based. A digest of the protocol:
(§2)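 Cells (1 × 10^6/well) treated in triplicate with compound at 100 µM for 150 min. Lysates mixed with Griess reagent for 10 min at 37 °C and read at 540 nm. Nitrite quantified from a sodium nitrite standard curve; 0.4% DMSO-treated cells served as background. Mean ± SD of three experiments.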
(In general: Griess reagent forms a coloured azo dye with nitrite.)

Experiment [4] deals with HCT-8. Description: Induction of nitric oxide release in 5-FU resistant human HCT8 cells at 100 uM incubated for 150 mins by Griess assay. Type of experiment: functional, cell-based. An outline of the steps: as §2
A short description of experiment [5]: Antiproliferative activity against human HCT8 cells assessed as inhibition of cell proliferation at 1 uM after 72 hrs by MTT assay. Conditions: HCT-8, 72 h, read-out: GI. It is filed as functional. An outline of the steps: (§3)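 Cells grown in DMEM with 10% FBS and exposed to compound at 1 µM for 72 h. Proliferation measured by MTT at 570 nm and expressed as % inhibition versus untreated cells. Mean ± SD of three independent experiments.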

The nature of experiment [6]: Antiproliferative activity against 5-FU resistant human HCT8 cells assessed as inhibition of cell proliferation at 1 uM after 72 hrs by MTT assay. Conditions: HCT-8, 72 h, read-out: GI. It is filed as functional. An outline of the steps:
as §3

The nature of experiment [7]: Antiproliferative activity against human CCD-841-CoN cells assessed as inhibition of cell proliferation after 72 hrs by MTT assay. Type of experiment: cell-based. A digest of the protocol:
as §1

Experiment [8] concerns CCD-841CoN. Description: Induction of nitric oxide release in human CCD-841-CoN cells at 100 uM incubated for 150 mins by Griess assay. It is filed as functional, cell-based. An outline of the steps: as §2

Molecules are shown by their SMILES. Activity calls are given as the source filed them. The rule behind the calls is not given here.

For the molecule `CC1(C)CC[C@]2(C(=O)NCC(=O)O)CC[C@]3(C)[C@H](C(=O)C=C4[C@@]5(C)C=C(C#N)C(=O)C(C)(C)[C@@H]5CC[C@]43C)[C@@H]2C1`, the concentration for half-maximal inhibition (IC50) (as a rule, the concentration that gives 50% inhibition) was 3190 nM in experiment [1] and 2260 nM in experiment [2]. In addition, the result in experiment [3] and in experiment [4] was inactive.
As to `C[C@@H](NC(=O)[C@]12CCC(C)(C)C[C@H]1[C@H]1C(=O)C=C3[C@@]4(C)C=C(C#N)C(=O)C(C)(C)[C@@H]4CC[C@@]3(C)[C@]1(C)CC2)C(=O)OCC#CCOc1no[n+]([O-])c1S(=O)(=O)c1ccccc1`, the inhibition of growth at 1 µM in experiment [5] and in experiment [6] was over 90% each time. Moreover, the half-maximal inhibitory concentration (IC50) in experiment [1] was 370 nM; in experiment [2], 276 nM; in experiment [7], 958 nM. In addition, the outcome in experiment [3] and in experiment [4] was Active. For the same molecule, the result in experiment [8] was inactive.
Take `CC1(C)CC[C@]2(C(=O)N3CCC[C@H]3C(=O)OCCCCCCOc3no[n+]([O-])c3S(=O)(=O)c3ccccc3)CC[C@]3(C)[C@H](C(=O)C=C4[C@@]5(C)C=C(C#N)C(=O)C(C)(C)[C@@H]5CC[C@]43C)[C@@H]2C1`: the result in experiment [3], in experiment [4] and in experiment [8] was inactive.
For `CC1(C)CC[C@]2(C(=O)NCC(=O)OCCCOc3no[n+]([O-])c3S(=O)(=O)c3ccccc3)CC[C@]3(C)[C@H](C(=O)C=C4[C@@]5(C)C=C(C#N)C(=O)C(C)(C)[C@@H]5CC[C@]43C)[C@@H]2C1`, the inhibition of growth at 1 µM in experiment [5] and in experiment [6] was over 90% in each case. Also, the concentration for half-maximal inhibition (IC50) in experiment [1] came out at 550 nM; in experiment [2], 380 nM; in experiment [7] it was 1720 nM.
For the molecule `CC1(C)CC[C@]2(C(=O)NCC(=O)OCCCCCCOc3no[n+]([O-])c3S(=O)(=O)c3ccccc3)CC[C@]3(C)[C@H](C(=O)C=C4[C@@]5(C)C=C(C#N)C(=O)C(C)(C)[C@@H]5CC[C@]43C)[C@@H]2C1`, the inhibition of growth at 1 µM in experiment [5] and in experiment [6] was over 90% throughout. For the same molecule, the results for the IC50 in experiment [1], in experiment [2] and in experiment [7] were 356 nM, 339 nM and 1420 nM, respectively.
Take `CC1(C)CC[C@]2(C(=O)NCC(=O)OCCCCOc3no[n+]([O-])c3S(=O)(=O)c3ccccc3)CC[C@]3(C)[C@H](C(=O)C=C4[C@@]5(C)C=C(C#N)C(=O)C(C)(C)[C@@H]5CC[C@]43C)[C@@H]2C1`: the inhibition of growth at 1 µM in experiment [5] and in experiment [6] was over 90% each time. Also, the figures for the 50% inhibitory concentration (IC50) in experiment [1], in experiment [2] and in experiment [7] were 383 nM, 315 nM and 1120 nM, respectively.
As to `O=c1[nH]cc(F)c(=O)[nH]1` [FLUOROURACIL], the results for the half-maximal inhibitory concentration (IC50) in experiment [1] and in experiment [2] were 910 nM and 36600 nM, respectively.
Turning to `CC1(C)CC[C@]2(C(=O)NCCCC(=O)OCC#CCOc3no[n+]([O-])c3S(=O)(=O)c3ccccc3)CC[C@]3(C)[C@H](C(=O)C=C4[C@@]5(C)C=C(C#N)C(=O)C(C)(C)[C@@H]5CC[C@]43C)[C@@H]2C1`, the inhibition of growth at 1 µM in experiment [5] and in experiment [6] was over 90% throughout. The IC50 in experiment [1] was 504 nM; in experiment [2], 381 nM; in experiment [7] it was 1700 nM.
As to `O=S(=O)(c1ccccc1)c1c(OCC#CCO)no[n+]1[O-]`, the IC50 in experiment [1] is 33500 nM; in experiment [2], 36600 nM.
On to `CC1(C)CC[C@]2(C(=O)NCCC(=O)OCC#CCOc3no[n+]([O-])c3S(=O)(=O)c3ccccc3)CC[C@]3(C)[C@H](C(=O)C=C4[C@@]5(C)C=C(C#N)C(=O)C(C)(C)[C@@H]5CC[C@]43C)[C@@H]2C1`, for which the inhibition of growth at 1 µM in experiment [5] and in experiment [6] was over 90% throughout. The IC50 in experiment [1] is 379 nM; in experiment [2], 462 nM; in experiment [7] it was 1470 nM.
As for `CC1(C)CC[C@]2(C(=O)NCC(=O)OCCOCCOc3no[n+]([O-])c3S(=O)(=O)c3ccccc3)CC[C@]3(C)[C@H](C(=O)C=C4[C@@]5(C)C=C(C#N)C(=O)C(C)(C)[C@@H]5CC[C@]43C)[C@@H]2C1`, the inhibition of growth at 1 µM in experiment [5] and in experiment [6] was over 90% each time. For the same molecule, the values for the half-maximal inhibitory concentration (IC50) in experiment [1], in experiment [2] and in experiment [7] were 872 nM, 562 nM and 3130 nM, respectively.
As for `CC1(C)CC[C@]2(C(=O)N3CCC[C@H]3C(=O)OCC#CCOc3no[n+]([O-])c3S(=O)(=O)c3ccccc3)CC[C@]3(C)[C@H](C(=O)C=C4[C@@]5(C)C=C(C#N)C(=O)C(C)(C)[C@@H]5CC[C@]43C)[C@@H]2C1`, the inhibition of growth at 1 µM in experiment [5] and in experiment [6] was over 90% throughout. The figures for the IC50 in experiment [1], in experiment [2] and in experiment [7] were 441 nM, 343 nM and 1420 nM, respectively.
For the molecule `CC1(C)CC[C@]2(C(=O)N3CCC[C@H]3C(=O)OCCCOc3no[n+]([O-])c3S(=O)(=O)c3ccccc3)CC[C@]3(C)[C@H](C(=O)C=C4[C@@]5(C)C=C(C#N)C(=O)C(C)(C)[C@@H]5CC[C@]43C)[C@@H]2C1`, the outcome in experiment [3], in experiment [4] and in experiment [8] was inactive.
Take `CC1(C)CC[C@]2(C(=O)N3CCC[C@H]3C(=O)OCCCCOc3no[n+]([O-])c3S(=O)(=O)c3ccccc3)CC[C@]3(C)[C@H](C(=O)C=C4[C@@]5(C)C=C(C#N)C(=O)C(C)(C)[C@@H]5CC[C@]43C)[C@@H]2C1`: the outcome in experiment [3], in experiment [4] and in experiment [8] was inactive.
